Data set [1] can be described thus: Toxicity on uninfected African green monkey kidney cells determined in microscopic evaluation and quantitative neutral red dye uptake assay. It counts as cell-based. Conditions: chlorocebus sabaeus, uninfected African green monkey kidney (Vero) cells. The gist of the method:
(§1)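 Uninfected cells were seeded as subconfluent monolayers and exposed to compound for 3 days. Viability was judged both by microscopic inspection and by quantitative neutral red dye uptake, giving CC50.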

Data set [2] is described as follows: Toxicity on uninfected human foreskin fibroblast cells determined in microscopic evaluation and quantitative neutral red dye uptake assay. It counts as cell-based. Conditions: uninfected human foreskin fibroblast (HFF) cells. The procedure, abridged: as §1
For data set [3], the target named is T1, DNA polymerase alpha catalytic subunit (Homo sapiens, UniProt P09884).
T1 sequence (P09884 whole entry): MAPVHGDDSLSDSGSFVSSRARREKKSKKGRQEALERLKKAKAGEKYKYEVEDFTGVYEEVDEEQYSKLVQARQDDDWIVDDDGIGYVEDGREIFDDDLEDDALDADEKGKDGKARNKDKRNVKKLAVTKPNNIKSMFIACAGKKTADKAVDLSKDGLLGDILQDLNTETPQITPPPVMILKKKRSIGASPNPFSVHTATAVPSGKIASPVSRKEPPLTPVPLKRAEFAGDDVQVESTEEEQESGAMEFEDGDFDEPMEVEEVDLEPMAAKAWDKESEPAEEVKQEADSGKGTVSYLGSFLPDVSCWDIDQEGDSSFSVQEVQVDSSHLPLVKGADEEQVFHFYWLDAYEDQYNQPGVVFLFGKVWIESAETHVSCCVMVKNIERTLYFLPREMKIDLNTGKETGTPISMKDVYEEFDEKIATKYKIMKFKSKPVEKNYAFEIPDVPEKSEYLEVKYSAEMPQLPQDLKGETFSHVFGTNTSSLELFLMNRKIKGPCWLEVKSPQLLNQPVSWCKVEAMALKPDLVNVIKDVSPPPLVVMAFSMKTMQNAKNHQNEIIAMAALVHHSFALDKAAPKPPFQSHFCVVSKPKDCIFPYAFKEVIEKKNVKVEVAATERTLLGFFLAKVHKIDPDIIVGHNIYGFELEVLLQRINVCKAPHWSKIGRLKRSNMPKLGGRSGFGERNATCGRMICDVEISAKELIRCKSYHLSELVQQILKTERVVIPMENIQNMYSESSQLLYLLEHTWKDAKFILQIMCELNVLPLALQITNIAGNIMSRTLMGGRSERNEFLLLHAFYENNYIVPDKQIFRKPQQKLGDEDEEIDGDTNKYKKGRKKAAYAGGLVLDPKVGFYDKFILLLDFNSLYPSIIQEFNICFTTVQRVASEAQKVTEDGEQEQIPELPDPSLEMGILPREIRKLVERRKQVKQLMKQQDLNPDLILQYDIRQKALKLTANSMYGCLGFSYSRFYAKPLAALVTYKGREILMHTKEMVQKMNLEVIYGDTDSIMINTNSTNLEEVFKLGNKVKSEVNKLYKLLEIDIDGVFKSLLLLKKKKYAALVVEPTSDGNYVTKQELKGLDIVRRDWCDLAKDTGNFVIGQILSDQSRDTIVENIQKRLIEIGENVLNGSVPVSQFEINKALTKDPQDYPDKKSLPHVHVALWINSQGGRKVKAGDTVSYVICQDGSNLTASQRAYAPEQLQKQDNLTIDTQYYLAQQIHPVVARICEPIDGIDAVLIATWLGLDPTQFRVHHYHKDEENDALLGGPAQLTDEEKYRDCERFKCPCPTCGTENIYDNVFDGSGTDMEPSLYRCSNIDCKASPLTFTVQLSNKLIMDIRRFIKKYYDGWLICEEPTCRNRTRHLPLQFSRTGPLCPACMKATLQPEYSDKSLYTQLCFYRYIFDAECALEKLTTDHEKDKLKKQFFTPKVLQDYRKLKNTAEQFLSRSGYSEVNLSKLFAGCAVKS
Nature of the data set: Inhibition of human alpha DNA polymerase (95 uL) activity in a solution containg […] HEPES (pH 7.5) upon incubation for 12 minutes at 26 degrees C with the compound dissolved in DMSO.

The next data set deals with HFF. Nature of the data set: Antiviral activity against Varicella-Zoster virus (Webster strain) grown on human foreskin fibroblast cells determined by vedduction in plaque formation upon incubation at 37 degrees C with the compound dissolved in DMSO until plaque were formed. It counts as functional, cell-based. The gist of the method: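 Monolayers of human foreskin fibroblasts were infected with about 50 PFU per well for 1 h at 37 °C. The inoculum was then replaced with DMEM containing 10% FBS, 0.8% carboxymethyl cellulose and diluted compound from 200-fold DMSO stocks. Plates were incubated at 37 °C until plaques formed. Plaques were counted microscopically or after 0.1% crystal violet staining. IC50 came from linear regression of % inhibition versus untreated controls.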

The next data set concerns Vero. Nature of the data set: Antiviral activity against herpes simplex virus type 1 (KOS strain) grown on human foreskin fibroblast cells determined by vedduction in plaque formation upon incubation at 37 degrees C with the compound dissolved in DMSO until plaque were formed. It counts as functional, cell-based. The gist of the method: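 HSV-1 KOS, about 50 PFU per well, was adsorbed for 1 h at 37 °C. The inoculum was then replaced with drug dilutions from 200-fold DMSO stocks in DMEM containing 10% FBS and 0.8% carboxymethyl cellulose. Cultures were kept at 37 °C until plaques appeared. Plaques were counted microscopically or by crystal violet staining (0.1% in 20% ethanol). IC50 came from linear regression of % inhibition relative to the uninhibited control.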

From ChEMBL document CHEMBL1141075, “4-Oxo-4,7-dihydrothieno[2,3-b]pyridines as non-nucleoside inhibitors of human cytomegalovirus and related herpesvirus polymerases” (J Med Chem, 2005) come the findings set out here.

In the case of `Cn1cc(C(=O)NCc2ccc(Cl)cc2)c(=O)c2cc(CN3CCOCC3)ccc21`, the CC50 in data set [1] and in data set [2] was greater than 100 µM in each case. For the same compound, the IC50 in data set [3] is greater than 40 µM; with HFF it was 0.34 µM; with Vero it was 3.5 µM.

Take `O=C(NCc1ccc(Cl)cc1)c1cnc2ccc(CCCO)cc2c1O`: the 50% cytotoxic concentration (CC50) in data set [1] and in data set [2] was greater than 100 µM in each case. Moreover, the IC50 was greater than 40 µM in data set [3], 0.17 µM with HFF and 7.4 µM in the data set with Vero.

Take `Cn1cc(C(=O)NCc2ccc(Cl)cc2)c(=O)c2cc(CN3CCOCC3)sc21`: the CC50 in data set [1] and in data set [2] was greater than 100 µM in each case. The IC50 was greater than 40 µM in data set [3], 0.77 µM with HFF and 3.7 µM with Vero.

One may read the CC50 as the concentration giving 50% cytotoxicity. The IC50 is the concentration at which inhibition is half-maximal.
